The test system of assay [1] is Rattus norvegicus. As to the kind of experiment: Antihyperglycemic activity in Charles Foster/Wistar albino rat assessed as reduction in blood glucose level at 100 mg/kg, po administered 30 mins before sucrose challenge. It counts as functional. In short, it runs like this:
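Male Charles Foster/Wistar rats, 160 ± 20 g, fasted 16 h; animals with glucose 60–80 mg/dl used, 5–6 per group. Given 100 mg/kg orally as suspension in 1.0% gum acacia (controls vehicle alone). Sucrose 10.0 g/kg orally 30 min later. Glucometer readings at 30, 60, 90, 120 min. Percent activity derived from AUC of treated versus control groups.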

Assay [2] has as its target T1, Tyrosine-protein phosphatase non-receptor type 1 (Homo sapiens) (UniProt P18031).
T1 sequence (whole entry): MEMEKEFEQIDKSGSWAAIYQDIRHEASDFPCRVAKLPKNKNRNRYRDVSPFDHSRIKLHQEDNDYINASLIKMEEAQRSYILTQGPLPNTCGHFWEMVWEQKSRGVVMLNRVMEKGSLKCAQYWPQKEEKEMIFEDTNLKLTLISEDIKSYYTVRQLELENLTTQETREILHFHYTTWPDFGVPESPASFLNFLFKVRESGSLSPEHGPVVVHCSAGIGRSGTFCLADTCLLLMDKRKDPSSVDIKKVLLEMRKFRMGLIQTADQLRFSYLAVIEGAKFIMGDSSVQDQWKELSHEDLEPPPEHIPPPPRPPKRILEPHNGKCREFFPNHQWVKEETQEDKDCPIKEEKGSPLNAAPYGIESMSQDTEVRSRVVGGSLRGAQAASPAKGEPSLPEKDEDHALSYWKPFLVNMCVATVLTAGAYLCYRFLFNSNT
As to the kind of experiment: Inhibition of protein tyrosine phosphatase-1B at 10 uM incubated for 10 mins using pNPP substrate by modified Goldstein method. On the set-up: Activity: scale not given: the % may be the effect or the level left. An outline of the steps:
(§1)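 PTP-1B: compound preincubated 10 min with enzyme, with or without 0.01% Triton X-100. Then 10 mM pNPP in 50 mM HEPES pH 7.0 with 1 mM DTT and 2 mM EDTA, 30 min at 37 °C. Stopped with 0.1 N NaOH; absorbance read at 410 nm. p-Nitrophenolate calculated using ε 1.78 × 10⁴ M⁻¹cm⁻¹. Sodium orthovanadate used as reference.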

In assay [3] the test system is Rattus norvegicus. As to the kind of experiment: Antihyperglycemic activity against sucrose challenged streptozotocin-induced diabetic Sprague-Dawley albino rat assessed as reduction in blood glucose level at 100 mg/kg, po administered 30 mins before sucrose challenge measured after 5 hrs. It counts as functional. An outline of the steps:
(§2)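 Male Sprague Dawley rats, 160 ± 20 g, fasted overnight, given streptozotocin 60 mg/kg ip in 100 mM citrate pH 4.5. Rats with glucose 144–270 mg/dl at 48 h count as diabetic, 5–6 per group. Dosed 100 mg/kg orally in 1.0% gum acacia. Sucrose 2.5 g/kg given 30 min later. Glucose read at 30–300 min and 24 h. Non-responders excluded.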

For assay [4], the system named is Rattus norvegicus. As to the kind of experiment: Antihyperglycemic activity against sucrose challenged streptozotocin-induced diabetic Sprague-Dawley albino rat assessed as reduction in blood glucose level at 100 mg/kg, po administered 30 mins before sucrose challenge measured after 24 hrs. It counts as functional. An outline of the steps: as §2
Assay [5] concerns the target T2, Tyrosine-protein phosphatase non-receptor type 1 (Homo sapiens, UniProt P18031).
T2 sequence (P18031 whole entry): T1 sequence (whole entry)
As to the kind of experiment: Inhibition of protein tyrosine phosphatase-1B at 10 uM incubated for 10 mins using pNPP substrate in absence of Triton X-100 by modified Goldstein method. An outline of the steps:
as §1

For assay [6], the target named is T2, Tyrosine-protein phosphatase non-receptor type 1. As to the kind of experiment: Inhibition of protein tyrosine phosphatase-1B at 10 uM incubated for 10 mins using pNPP substrate in presence of 0.01% Triton X-100 by modified Goldstein method. An outline of the steps:
as §1

For `COc1ccc(-c2cc(-c3ccccc3)no2)c(OCC(O)CN2CCCCC2)c1` (stereo not drawn), the inhibition in vivo at 100 mg/kg in the assay on Rattus norvegicus [1] was 17%; in the assay with Rattus norvegicus [3] it was 15.8%; in the assay on Rattus norvegicus [4] it was 16.8%. The Activity in assay [2] is 85.9%. The IC50 came to 6.8 µM in assay [5] and 3.31 µM in assay [6].
`COc1ccc(-c2cc(-c3ccccc3)no2)c(OCCCN(C)C)c1`: the inhibition in vivo at 100 mg/kg with Rattus norvegicus [1] is 11.8%. The same compound showed an inhibition in assay [2] of 22.3%. Also, the IC50 in assay [5] and in assay [6] was 25.3 µM throughout.
In the case of `COc1ccc(-c2cc(-c3ccccc3)no2)c(OCCN2CCOCC2)c1`, the inhibition in vivo at 100 mg/kg in the assay on Rattus norvegicus [1] was determined as 2.8%. This compound had an inhibition in assay [2] of 82.9%. The IC50 in assay [5] was determined as 2.5 µM; in assay [6] it was 2.61 µM.
As for `COc1ccc(-c2cc(-c3ccccc3)no2)c(OCC2CO2)c1` (stereo not drawn), in the assay with Rattus norvegicus [1], the inhibition in vivo at 100 mg/kg was determined as 10.7%. Besides, the Activity in assay [2] is 11.8%. Also, the figures for the half-maximal inhibitory concentration (IC50) in assay [5] and in assay [6] were 31.1 µM and 31.3 µM, respectively.
On to `COc1ccc(-c2cc(-c3ccccc3)no2)c(OCCCC(=O)O)c1`, for which the inhibition in vivo at 100 mg/kg was 14.2% in the assay on Rattus norvegicus [1], 14.9% in the assay on Rattus norvegicus [3] and 14.2% with Rattus norvegicus [4]. The compound further showed an Activity in assay [2] of 24.4%. In addition, the IC50 in assay [5] worked out at 22.3 µM; in assay [6] it was 22.4 µM.
Consider `CCN(CC)CCCOc1cc(OC)ccc1-c1cc(-c2ccccc2)no1`, for which the inhibition in vivo at 100 mg/kg with Rattus norvegicus [1] was determined as 14.3%; with Rattus norvegicus [3], 7.8%; with Rattus norvegicus [4] it was 9.2%. In assay [2], this compound showed an inhibition of 21.8%. In addition, the figures for the half-inhibitory concentration (IC50) in assay [5] and in assay [6] were 28 µM and 28.2 µM, respectively.
Consider `CCOC(=O)COc1cc(OC)ccc1-c1cc(-c2ccccc2)no1`, for which the inhibition in vivo at 100 mg/kg in the assay on Rattus norvegicus [1] was found to be 10.4%. In assay [2], this compound gave an inhibition of 79.3%. Besides, the 50% inhibitory concentration (IC50) in assay [5] came to 5.25 µM; in assay [6], 5.35 µM.
Regarding `COc1ccc(-c2cc(-c3ccccc3)no2)c(OCCN(C)C)c1`, the inhibition in vivo at 100 mg/kg was 16.8% in the assay on Rattus norvegicus [1], 15.3% in the assay on Rattus norvegicus [3] and 15.9% in the assay on Rattus norvegicus [4]. In assay [2], this compound gave an inhibition of 33.5%. In addition, the concentration for half-maximal inhibition (IC50) came out at 24.2 µM in assay [5] and 24.3 µM in assay [6].
`CCOC(=O)CCCOc1cc(OC)ccc1-c1cc(-c2ccccc2)no1`: the inhibition in vivo at 100 mg/kg in the assay with Rattus norvegicus [1] was 4.6%. The same compound gave an inhibition in assay [2] of 20.1%. Also, the IC50 in assay [5] and in assay [6] was 26.7 µM throughout.
Take `COc1ccc(-c2cc(-c3ccccc3)no2)c(O)c1`: the inhibition in vivo at 100 mg/kg with Rattus norvegicus [1] worked out at 9.8%. Moreover, the inhibition in assay [2] came to 21.8%. In addition, the figures for the IC50 in assay [5] and in assay [6] were 27.5 µM and 27.6 µM, respectively.
`CCN(CC)CC(O)COc1cc(OC)ccc1-c1cc(-c2ccccc2)no1` (stereo not drawn): the figures for the inhibition in vivo at 100 mg/kg in the assay with Rattus norvegicus [1], in the assay with Rattus norvegicus [3] and with Rattus norvegicus [4] were 13.8%, 11.6% and 11.4%, respectively. The Activity in assay [2] stood at 82.8%. Further, the 50% inhibitory concentration (IC50) was 4.3 µM in assay [5] and 6.89 µM in assay [6].
Consider `COc1ccc(-c2cc(-c3ccccc3)no2)c(OCC(=O)O)c1`, for which, in the assay on Rattus norvegicus [1], the inhibition in vivo at 100 mg/kg turned out to be 11.7%. The compound also returned an Activity in assay [2] of 75.2%. Besides, the values for the half-inhibitory concentration (IC50) in assay [5] and in assay [6] were 9.1 µM and 9.3 µM, respectively.
On to `CCCCN(C)CCCOc1cc(OC)ccc1-c1cc(-c2ccccc2)no1`, for which the inhibition in vivo at 100 mg/kg turned out to be 15% in the assay with Rattus norvegicus [1], 12.6% with Rattus norvegicus [3] and 14.2% in the assay with Rattus norvegicus [4]. In addition, the inhibition in assay [2] is 14.4%. The half-maximal inhibitory concentration (IC50) amounted to 37.3 µM in assay [5] and 37.5 µM in assay [6].
As for `COc1ccc(-c2cc(-c3ccccc3)no2)c(OCCCCl)c1`, in the assay with Rattus norvegicus [1], the inhibition in vivo at 100 mg/kg worked out at 9.24%. In assay [2], this compound gave an inhibition of 9%. Moreover, the IC50 in assay [5] turned out to be 56.8 µM; in assay [6], 56.9 µM.

The inhibition in vivo is how much of the control response was suppressed. As a reminder, the IC50 is the concentration at which inhibition is half-maximal. Usually inhibition stands for the percentage by which the read-out fell short of the control.

Values taken from ChEMBL document CHEMBL1781977, “Design and synthesis of 3,5-diarylisoxazole derivatives as novel class of anti-hyperglycemic and lipid lowering agents” (Bioorg Med Chem, 2009).
